Legend:
[1] = target: Aurora kinase B (Homo sapiens) (UniProt Q96GD4); experiment: Inhibition of aurora B at 10 uM
[2] = target: 3-phosphoinositide-dependent protein kinase 1 (Homo sapiens) (UniProt O15530); experiment: Inhibition of PDK1 at 10 uM
NCI-H460 = experiment: Antiproliferative activity against human NCI-H460 cells at 100 uM after 48 hrs relative to control; format: functional; settings: NCI-H460, 48 h
Method in brief: (§1)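 NCI three-cell-line prescreen (MCF7 breast, NCI-H460 non-small cell lung, SF-268 CNS). Cells inoculated and preincubated in microtiter plates, then exposed to test agent at 10^-4 M for 48 h. Alamar blue end-point read-out. Growth of treated cells expressed as percent of untreated control cells.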

MCF7 = experiment: Antiproliferative activity against human MCF7 cells at 100 uM after 48 hrs relative to control; format: functional; settings: MCF7, 48 h; method in brief: as §1
[3] = target: Serine/threonine-protein kinase PLK1 (Homo sapiens) (UniProt P53350); experiment: Inhibition of PLK1 at 10 uM
[4] = target: T1, Aurora kinase A (Homo sapiens) (UniProt O14965); experiment: Inhibition of aurora A at 10 uM
T1 sequence (whole entry): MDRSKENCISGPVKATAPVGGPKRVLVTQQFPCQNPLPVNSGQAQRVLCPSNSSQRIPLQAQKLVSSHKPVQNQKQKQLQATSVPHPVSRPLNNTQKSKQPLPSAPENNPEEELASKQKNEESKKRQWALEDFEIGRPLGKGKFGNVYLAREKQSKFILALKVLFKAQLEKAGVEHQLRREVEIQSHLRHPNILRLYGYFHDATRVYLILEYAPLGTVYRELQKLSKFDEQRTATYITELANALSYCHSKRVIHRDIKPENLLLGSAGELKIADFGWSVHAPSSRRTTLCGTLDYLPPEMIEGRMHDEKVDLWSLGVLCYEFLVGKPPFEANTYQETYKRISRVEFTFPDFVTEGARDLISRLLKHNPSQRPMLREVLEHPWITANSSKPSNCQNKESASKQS

[5] = target: Receptor tyrosine-protein kinase erbB-2 (Homo sapiens) (UniProt P04626); experiment: Inhibition of ERBB2 at 10 uM
[6] = target: Vascular endothelial growth factor receptor 3 (Homo sapiens, UniProt P35916); experiment: Inhibition of VEGFR3 at 10 uM
[7] = target: Platelet-derived growth factor receptor beta (Homo sapiens) (UniProt P09619); experiment: Inhibition of PDGFRbeta at 10 uM
[8] = target: Hepatocyte growth factor receptor (Homo sapiens) (UniProt P08581); experiment: Inhibition of MET at 10 uM
[9] = target: T2, NUAK family SNF1-like kinase 1 (Homo sapiens) (UniProt O60285); experiment: Inhibition of ARK5 at 10 uM
T2 sequence (whole entry): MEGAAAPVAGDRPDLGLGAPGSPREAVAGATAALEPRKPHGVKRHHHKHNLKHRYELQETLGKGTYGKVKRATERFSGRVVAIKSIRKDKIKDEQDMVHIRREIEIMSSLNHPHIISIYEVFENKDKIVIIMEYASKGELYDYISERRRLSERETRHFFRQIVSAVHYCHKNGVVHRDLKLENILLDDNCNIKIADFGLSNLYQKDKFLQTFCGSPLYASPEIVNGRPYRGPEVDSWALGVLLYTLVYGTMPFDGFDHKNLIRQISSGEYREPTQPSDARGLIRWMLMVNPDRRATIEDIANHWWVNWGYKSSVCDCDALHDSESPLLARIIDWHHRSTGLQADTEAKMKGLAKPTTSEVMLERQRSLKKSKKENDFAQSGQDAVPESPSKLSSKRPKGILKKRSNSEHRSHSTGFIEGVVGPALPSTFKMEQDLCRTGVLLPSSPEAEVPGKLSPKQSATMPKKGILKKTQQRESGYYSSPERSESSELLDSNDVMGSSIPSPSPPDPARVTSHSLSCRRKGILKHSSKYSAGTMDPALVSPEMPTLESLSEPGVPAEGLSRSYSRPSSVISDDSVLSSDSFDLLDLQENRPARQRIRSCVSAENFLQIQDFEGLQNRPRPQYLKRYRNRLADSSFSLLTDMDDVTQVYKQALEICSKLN

[10] = target: Angiopoietin-1 receptor (Homo sapiens) (UniProt Q02763); experiment: Inhibition of TIE2 at 10 uM
[11] = target: Vascular endothelial growth factor receptor 2 (Homo sapiens) (UniProt P35968); experiment: Inhibition of VEGFR2 at 10 uM
[12] = target: T3, Serine/threonine-protein kinase PLK4 (Homo sapiens) (UniProt O00444); experiment: Inhibition of SAK at 10 uM
T3 sequence (whole entry): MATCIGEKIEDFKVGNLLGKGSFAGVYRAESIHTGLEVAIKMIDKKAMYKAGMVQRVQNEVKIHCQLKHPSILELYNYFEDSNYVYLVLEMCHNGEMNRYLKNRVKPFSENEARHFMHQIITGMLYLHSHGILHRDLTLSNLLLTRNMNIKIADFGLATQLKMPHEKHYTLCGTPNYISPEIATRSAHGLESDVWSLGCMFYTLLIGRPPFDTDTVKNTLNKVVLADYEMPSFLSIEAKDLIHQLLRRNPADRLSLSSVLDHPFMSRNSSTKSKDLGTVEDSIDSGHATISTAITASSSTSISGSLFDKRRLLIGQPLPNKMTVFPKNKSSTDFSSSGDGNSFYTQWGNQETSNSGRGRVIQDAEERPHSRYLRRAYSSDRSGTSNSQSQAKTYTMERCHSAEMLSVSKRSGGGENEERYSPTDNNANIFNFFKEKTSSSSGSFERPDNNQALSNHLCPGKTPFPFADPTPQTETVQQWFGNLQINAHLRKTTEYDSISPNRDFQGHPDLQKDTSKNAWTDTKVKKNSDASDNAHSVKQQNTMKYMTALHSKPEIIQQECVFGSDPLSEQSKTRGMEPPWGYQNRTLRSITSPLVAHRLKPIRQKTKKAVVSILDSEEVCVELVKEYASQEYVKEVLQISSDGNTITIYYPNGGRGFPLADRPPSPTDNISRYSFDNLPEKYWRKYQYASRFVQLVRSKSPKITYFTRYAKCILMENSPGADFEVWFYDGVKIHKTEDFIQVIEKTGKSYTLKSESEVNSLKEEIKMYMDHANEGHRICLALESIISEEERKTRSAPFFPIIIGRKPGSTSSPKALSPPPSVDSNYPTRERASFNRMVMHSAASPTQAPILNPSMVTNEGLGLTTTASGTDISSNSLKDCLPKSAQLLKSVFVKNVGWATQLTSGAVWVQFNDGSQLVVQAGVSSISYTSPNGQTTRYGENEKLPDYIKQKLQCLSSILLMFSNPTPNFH

Homo sapiens = species on record: Homo sapiens; experiment: Inhibition of CK2-alpha1 at 10 uM
[13] = target: Insulin-like growth factor 1 receptor (Homo sapiens) (UniProt P08069); experiment: Inhibition of IGF1R at 10 uM
SF-268 = experiment: Antiproliferative activity against human SF268 cells at 100 uM after 48 hrs relative to control; format: functional; settings: SF-268, 48 h; method in brief: as §1

Sequence of Hepatocyte growth factor receptor (Homo sapiens) (P08581 whole entry): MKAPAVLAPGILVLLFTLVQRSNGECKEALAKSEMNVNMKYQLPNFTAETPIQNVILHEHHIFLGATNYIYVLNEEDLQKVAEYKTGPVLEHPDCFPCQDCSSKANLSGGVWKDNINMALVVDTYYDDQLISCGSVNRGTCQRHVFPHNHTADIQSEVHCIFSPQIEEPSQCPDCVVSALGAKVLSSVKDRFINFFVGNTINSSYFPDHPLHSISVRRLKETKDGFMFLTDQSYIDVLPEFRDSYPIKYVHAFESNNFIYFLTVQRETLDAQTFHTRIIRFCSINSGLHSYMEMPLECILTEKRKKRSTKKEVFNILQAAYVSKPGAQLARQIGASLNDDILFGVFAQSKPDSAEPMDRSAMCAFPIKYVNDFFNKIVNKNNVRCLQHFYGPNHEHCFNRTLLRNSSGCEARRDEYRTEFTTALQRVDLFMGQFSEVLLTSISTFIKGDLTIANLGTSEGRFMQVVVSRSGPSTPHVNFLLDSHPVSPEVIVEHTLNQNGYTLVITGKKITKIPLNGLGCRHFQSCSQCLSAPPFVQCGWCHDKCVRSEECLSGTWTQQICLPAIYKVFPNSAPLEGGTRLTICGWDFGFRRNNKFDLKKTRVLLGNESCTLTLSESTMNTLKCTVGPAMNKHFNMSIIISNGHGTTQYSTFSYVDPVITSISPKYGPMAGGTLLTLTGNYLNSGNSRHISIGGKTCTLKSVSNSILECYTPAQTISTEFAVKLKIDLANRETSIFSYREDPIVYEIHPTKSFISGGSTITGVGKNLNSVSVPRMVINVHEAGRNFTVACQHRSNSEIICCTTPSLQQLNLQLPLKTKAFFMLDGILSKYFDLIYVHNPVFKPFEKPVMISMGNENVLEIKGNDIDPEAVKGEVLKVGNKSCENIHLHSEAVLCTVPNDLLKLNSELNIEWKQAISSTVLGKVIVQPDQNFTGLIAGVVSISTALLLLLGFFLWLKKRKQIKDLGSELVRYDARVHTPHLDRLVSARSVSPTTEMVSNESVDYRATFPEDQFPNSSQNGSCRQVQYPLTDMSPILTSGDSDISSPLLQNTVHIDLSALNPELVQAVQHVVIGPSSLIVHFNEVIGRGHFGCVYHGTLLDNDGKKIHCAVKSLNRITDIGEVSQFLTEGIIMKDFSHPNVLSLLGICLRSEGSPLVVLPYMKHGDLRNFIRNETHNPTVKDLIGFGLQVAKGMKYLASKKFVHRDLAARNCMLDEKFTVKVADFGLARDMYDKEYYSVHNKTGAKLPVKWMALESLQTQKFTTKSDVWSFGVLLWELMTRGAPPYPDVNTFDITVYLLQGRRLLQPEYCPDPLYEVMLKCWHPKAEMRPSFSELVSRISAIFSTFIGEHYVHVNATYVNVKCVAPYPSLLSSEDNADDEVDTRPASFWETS
Sequence of Vascular endothelial growth factor receptor 2 (Homo sapiens) (P35968 whole entry): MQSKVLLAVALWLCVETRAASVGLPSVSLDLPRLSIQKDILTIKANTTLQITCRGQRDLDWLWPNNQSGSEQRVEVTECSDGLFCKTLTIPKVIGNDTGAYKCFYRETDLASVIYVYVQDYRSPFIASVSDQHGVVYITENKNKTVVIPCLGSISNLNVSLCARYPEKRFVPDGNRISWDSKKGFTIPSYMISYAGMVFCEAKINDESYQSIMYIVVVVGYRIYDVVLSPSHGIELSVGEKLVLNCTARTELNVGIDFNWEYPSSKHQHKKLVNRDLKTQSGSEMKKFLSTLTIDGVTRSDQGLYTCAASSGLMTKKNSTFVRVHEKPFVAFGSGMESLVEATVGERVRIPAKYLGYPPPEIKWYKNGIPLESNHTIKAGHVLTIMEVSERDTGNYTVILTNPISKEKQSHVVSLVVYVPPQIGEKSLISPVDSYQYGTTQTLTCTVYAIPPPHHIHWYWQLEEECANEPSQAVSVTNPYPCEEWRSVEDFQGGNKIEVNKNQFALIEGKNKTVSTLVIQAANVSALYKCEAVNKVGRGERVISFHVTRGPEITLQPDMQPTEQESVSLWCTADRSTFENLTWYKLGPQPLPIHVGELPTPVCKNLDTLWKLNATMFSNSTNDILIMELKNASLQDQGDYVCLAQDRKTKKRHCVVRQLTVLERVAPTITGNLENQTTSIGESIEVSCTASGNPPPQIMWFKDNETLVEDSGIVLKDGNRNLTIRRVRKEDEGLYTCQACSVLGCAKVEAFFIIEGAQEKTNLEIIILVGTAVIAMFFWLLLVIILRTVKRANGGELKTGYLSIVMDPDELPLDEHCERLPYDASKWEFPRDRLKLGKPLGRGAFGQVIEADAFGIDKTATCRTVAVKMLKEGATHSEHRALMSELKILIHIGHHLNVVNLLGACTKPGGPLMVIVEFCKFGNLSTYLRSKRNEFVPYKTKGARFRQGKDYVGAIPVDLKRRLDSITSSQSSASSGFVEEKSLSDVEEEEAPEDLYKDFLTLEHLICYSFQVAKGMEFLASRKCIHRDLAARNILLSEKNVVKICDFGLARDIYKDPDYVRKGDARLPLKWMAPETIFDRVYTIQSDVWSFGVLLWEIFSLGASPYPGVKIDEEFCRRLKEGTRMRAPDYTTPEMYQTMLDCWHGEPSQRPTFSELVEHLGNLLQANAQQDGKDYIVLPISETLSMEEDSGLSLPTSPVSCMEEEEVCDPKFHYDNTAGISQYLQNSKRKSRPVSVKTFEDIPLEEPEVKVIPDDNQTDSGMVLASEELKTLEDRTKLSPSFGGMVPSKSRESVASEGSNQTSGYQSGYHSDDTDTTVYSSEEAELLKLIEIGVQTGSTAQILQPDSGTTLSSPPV
Sequence of Serine/threonine-protein kinase PLK1 (Homo sapiens) (P53350 whole entry): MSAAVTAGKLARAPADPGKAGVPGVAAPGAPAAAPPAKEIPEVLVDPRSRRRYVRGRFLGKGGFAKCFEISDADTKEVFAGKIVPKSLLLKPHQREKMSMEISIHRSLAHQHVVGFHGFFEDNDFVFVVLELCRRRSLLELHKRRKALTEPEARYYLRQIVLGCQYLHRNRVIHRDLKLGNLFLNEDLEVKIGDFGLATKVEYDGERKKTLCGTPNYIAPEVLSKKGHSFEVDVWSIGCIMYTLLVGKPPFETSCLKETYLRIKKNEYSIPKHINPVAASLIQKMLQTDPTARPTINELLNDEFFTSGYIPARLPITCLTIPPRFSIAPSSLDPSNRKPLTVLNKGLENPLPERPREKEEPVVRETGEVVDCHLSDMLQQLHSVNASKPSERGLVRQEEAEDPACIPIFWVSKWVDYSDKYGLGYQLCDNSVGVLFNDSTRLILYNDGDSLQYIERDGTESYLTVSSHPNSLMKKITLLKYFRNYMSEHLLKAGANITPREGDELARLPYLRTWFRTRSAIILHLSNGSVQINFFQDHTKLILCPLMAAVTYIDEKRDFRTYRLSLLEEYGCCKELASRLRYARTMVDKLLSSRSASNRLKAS
Sequence of Angiopoietin-1 receptor (Homo sapiens) (Q02763 whole entry): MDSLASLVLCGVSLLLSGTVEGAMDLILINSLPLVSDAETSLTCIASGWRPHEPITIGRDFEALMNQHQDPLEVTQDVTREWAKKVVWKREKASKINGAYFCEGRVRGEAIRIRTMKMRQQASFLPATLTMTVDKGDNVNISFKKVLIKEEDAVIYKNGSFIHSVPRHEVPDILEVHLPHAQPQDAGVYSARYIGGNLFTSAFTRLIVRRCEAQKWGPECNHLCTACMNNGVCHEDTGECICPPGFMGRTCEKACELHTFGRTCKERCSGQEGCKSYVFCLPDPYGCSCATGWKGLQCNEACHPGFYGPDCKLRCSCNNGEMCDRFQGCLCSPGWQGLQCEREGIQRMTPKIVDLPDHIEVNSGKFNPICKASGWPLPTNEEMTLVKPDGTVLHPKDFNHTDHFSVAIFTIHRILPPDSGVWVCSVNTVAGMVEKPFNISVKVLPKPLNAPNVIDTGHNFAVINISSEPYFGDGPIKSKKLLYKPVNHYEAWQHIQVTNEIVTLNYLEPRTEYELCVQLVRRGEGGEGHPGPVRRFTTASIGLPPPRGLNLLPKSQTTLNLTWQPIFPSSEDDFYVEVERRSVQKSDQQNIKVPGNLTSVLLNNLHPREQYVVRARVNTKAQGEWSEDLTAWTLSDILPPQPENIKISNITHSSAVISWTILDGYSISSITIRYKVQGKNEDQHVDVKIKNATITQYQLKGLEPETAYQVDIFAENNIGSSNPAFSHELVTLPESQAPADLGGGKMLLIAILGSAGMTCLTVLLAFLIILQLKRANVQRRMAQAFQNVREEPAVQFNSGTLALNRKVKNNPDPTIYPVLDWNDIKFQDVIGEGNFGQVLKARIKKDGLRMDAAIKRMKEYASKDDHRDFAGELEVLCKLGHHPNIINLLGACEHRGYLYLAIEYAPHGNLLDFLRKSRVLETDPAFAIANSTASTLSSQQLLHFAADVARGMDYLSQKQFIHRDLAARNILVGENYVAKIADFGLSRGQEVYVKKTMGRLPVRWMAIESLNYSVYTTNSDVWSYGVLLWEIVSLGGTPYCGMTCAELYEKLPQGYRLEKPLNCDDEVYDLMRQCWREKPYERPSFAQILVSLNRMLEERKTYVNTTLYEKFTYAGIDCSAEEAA
Sequence of Aurora kinase B (Homo sapiens) (Q96GD4 whole entry): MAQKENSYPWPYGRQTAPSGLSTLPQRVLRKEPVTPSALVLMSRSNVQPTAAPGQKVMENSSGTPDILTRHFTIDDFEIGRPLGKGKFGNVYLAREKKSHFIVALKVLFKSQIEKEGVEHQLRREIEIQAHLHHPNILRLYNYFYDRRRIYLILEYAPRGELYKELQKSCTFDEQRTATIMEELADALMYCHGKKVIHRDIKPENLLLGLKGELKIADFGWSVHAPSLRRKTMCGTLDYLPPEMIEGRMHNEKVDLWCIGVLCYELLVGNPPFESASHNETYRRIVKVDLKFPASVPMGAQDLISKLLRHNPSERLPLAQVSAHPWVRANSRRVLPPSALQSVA

inhibition [1]	inhibition [2]	inhibition [3]	inhibition [4]	inhibition [5]	inhibition [6]	inhibition [7]	inhibition [8]	inhibition [9]	inhibition [10]	inhibition [11]	inhibition [12]	inhibition (Homo sapiens)	inhibition [13]	SMILES	growth, % of control at 100 µM (NCI-H460)	growth, % of control at 100 µM (MCF7)	growth, % of control at 100 µM (SF-268)
< 40%	< 40%	< 40%	< 40%	< 40%	< 40%	< 40%	< 40%	< 40%	< 40%	< 40%	< 40%	< 40%	< 40%	O=C1Cc2cnn(-c3ccc(Br)cc3)c2-c2ccccc2N1	32%	51%	98%
< 40%	< 40%	< 40%	< 40%	< 40%	< 40%	< 40%	< 40%	< 40%	< 40%	< 40%	< 40%	< 40%	< 40%	Cc1ccc(-n2ncc3c2-c2ccccc2NC(=O)C3)cc1	29%	57%	95%

The next lines start with the compound.

SMILES	inhibition [1]	inhibition [2]	inhibition [3]	inhibition [4]	inhibition [5]	inhibition [6]	inhibition [7]	inhibition [8]	inhibition [9]	inhibition [10]	inhibition [11]	inhibition [12]	inhibition (Homo sapiens)	inhibition [13]	growth, % of control at 100 µM (NCI-H460)	growth, % of control at 100 µM (MCF7)	growth, % of control at 100 µM (SF-268)
O=C1Cc2cnn(-c3ccccc3)c2-c2ccccc2N1	< 40%	< 40%	< 40%	< 40%	< 40%	< 40%	< 40%	< 40%	< 40%	< 40%	< 40%	< 40%	< 40%	< 40%	33%	55%	90%
Cc1ccccc1-n1ncc2c1-c1ccccc1NC(=O)C2	< 40%	< 40%	< 40%	< 40%	< 40%	< 40%	< 40%	< 40%	< 40%	< 40%	< 40%	< 40%	< 40%	< 40%	49%	64%	98%
O=C1Cc2cnn(-c3ccccc3Br)c2-c2ccccc2N1	< 40%	< 40%	< 40%	< 40%	< 40%	< 40%	< 40%	< 40%	< 40%	< 40%	< 40%	< 40%	< 40%	< 40%	44%	69%	87%

— ChEMBL document CHEMBL1139946, “1-Aryl-4,6-dihydropyrazolo[4,3-d][1]benzazepin-5(1H)-ones: a new class of antiproliferative agents with selectivity for human leukemia and breast cancer cell lines” (Eur J Med Chem, 2007)
